Results taken from ChEMBL document CHEMBL1142770, “Structure-activity relationships of 1,3,5-triazine-2,4,6-triones as human gonadotropin-releasing hormone receptor antagonists” (Bioorg Med Chem Lett, 2005).

Target: T1, Gonadotropin-releasing hormone receptor (Homo sapiens, UniProt P30968)
T1 sequence (P30968 whole entry): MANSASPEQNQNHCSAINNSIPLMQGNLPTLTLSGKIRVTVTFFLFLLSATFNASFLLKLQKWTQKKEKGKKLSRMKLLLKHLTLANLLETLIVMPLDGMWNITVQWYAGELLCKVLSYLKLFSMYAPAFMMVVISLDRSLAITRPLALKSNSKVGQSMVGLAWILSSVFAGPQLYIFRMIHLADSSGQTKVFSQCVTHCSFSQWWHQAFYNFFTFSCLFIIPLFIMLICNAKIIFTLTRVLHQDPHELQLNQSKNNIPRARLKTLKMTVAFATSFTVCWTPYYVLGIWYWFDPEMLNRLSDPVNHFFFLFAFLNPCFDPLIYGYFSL
Assay: In vitro ability to inhibit des-Gly[125I-Tyr, DLeu, NMeLeu,Pro-NEt]-GnRH radioligand binding to the cloned human GnRH receptor stably expressed in HEK293 cells
Type: cell-based
Details: not given
Outline: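 A standard antagonist on each plate controlled for plate-to-plate variation. Key compounds were run in three to eight independent experiments.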

Row | SMILES | Ki
1 | COc1cccc(-n2c(=O)n(Cc3ccccc3F)c(=O)n(C[C@H](N)c3ccccc3)c2=O)c1F | 11 nM
2 | COc1cccc(-n2c(=O)n(Cc3c(F)cccc3C(F)(F)F)c(=O)n(C[C@H](N)c3ccccc3)c2=O)c1F | 3 nM
3 | COc1ccccc1Cn1c(=O)n(C[C@H](N)c2ccccc2)c(=O)n(-c2cccc(OC)c2F)c1=O | 120 nM
4 | COc1cccc(-n2c(=O)n(Cc3ccccc3C)c(=O)n(C[C@H](N)c3ccccc3)c2=O)c1F | 29 nM
5 | COc1cccc(-n2c(=O)n(Cc3c(F)cccc3F)c(=O)n(CC(N)c3ccccc3F)c2=O)c1F (centres undefined) | 20 nM
6 | COc1cccc(-n2c(=O)n(Cc3cccnc3Cl)c(=O)n(C[C@H](N)c3ccccc3)c2=O)c1F | 66 nM
7 | COc1cccc(-n2c(=O)n(Cc3ccccc3Cl)c(=O)n(C[C@H](N)c3ccccc3)c2=O)c1F | 20 nM
8 | COc1cccc(-n2c(=O)n(Cc3c(F)cccc3F)c(=O)n(CC(N)CC(C)C)c2=O)c1F (centres undefined) | 620 nM
9 | COc1cccc(-n2c(=O)n(Cc3c(F)cccc3Cl)c(=O)n(C[C@H](N)c3ccccc3)c2=O)c1F | 5 nM
10 | COc1cccc(-n2c(=O)n(CC[C@H](N)c3ccccc3)c(=O)n(Cc3c(F)cccc3F)c2=O)c1F | 24 nM
11 | COc1cccc(-n2c(=O)n(CC3CCCCC3)c(=O)n(C[C@H](N)c3ccccc3)c2=O)c1F | > 10000 nM
12 | COc1cccc(-n2c(=O)n(C[C@H](N)c3ccccc3)c(=O)n(C(C)c3c(F)cccc3F)c2=O)c1F (some centres undefined) | 630 nM
13 | COc1cccc(-n2c(=O)n(Cc3c(F)cccc3F)c(=O)n(C[C@H](N)c3ccccc3)c2=O)c1F | 9 nM
14 | COc1cccc(-n2c(=O)n(Cc3c(Cl)cccc3C#N)c(=O)n(C[C@H](N)c3ccccc3)c2=O)c1F | 73 nM
15 | COc1cccc(-n2c(=O)n(Cc3c(Cl)cccc3Cl)c(=O)n(C[C@H](N)c3ccccc3)c2=O)c1F | 36 nM
16 | COc1cccc(-n2c(=O)n(CC[C@H](N)CC(C)C)c(=O)n(Cc3c(F)cccc3F)c2=O)c1F | 1500 nM

Second part, the compound after the results:

Row | Ki | SMILES
17 | 66 nM | COc1cccc(-n2c(=O)n(CCC(N)c3cccc(F)c3)c(=O)n(Cc3c(F)cccc3F)c2=O)c1 (centres undefined)
18 | 120 nM | COc1cccc(-n2c(=O)n(Cc3c(F)cccc3F)c(=O)n(CC(N)c3ccccc3F)c2=O)c1 (centres undefined)
19 | 83 nM | COc1cccc(-n2c(=O)n(CCC(N)c3ccc(F)cc3)c(=O)n(Cc3c(F)cccc3F)c2=O)c1 (centres undefined)
20 | 75 nM | COc1cccc(-n2c(=O)n(CCC(N)c3ccccc3C)c(=O)n(Cc3c(F)cccc3F)c2=O)c1 (centres undefined)
21 | 28 nM | COc1cccc(-n2c(=O)n(Cc3c(F)cccc3F)c(=O)n(CC(CN)c3ccccc3)c2=O)c1 (centres undefined)
22 | 27 nM | COc1cccc(-n2c(=O)n(CCC(N)c3cccs3)c(=O)n(Cc3c(F)cccc3F)c2=O)c1 (centres undefined)
23 | 800 nM | COc1cccc(-n2c(=O)n(CCC(N)c3ccccc3F)c(=O)n(Cc3c(F)cccc3F)c2=O)c1 (centres undefined)
24 | 70 nM | COc1cccc(-n2c(=O)n(CCC(N)c3ccccc3)c(=O)n(Cc3c(F)cccc3F)c2=O)c1 (centres undefined)
25 | 580 nM | COc1cccc(-n2c(=O)n(CCC(N)c3cccnc3)c(=O)n(Cc3c(F)cccc3F)c2=O)c1 (centres undefined)
26 | 180 nM | COc1cccc(-n2c(=O)n(CCC(N)c3ccccc3Cl)c(=O)n(Cc3c(F)cccc3F)c2=O)c1 (centres undefined)

Tested on: not listed separately
Assay: Intrinsic clearance in human liver microsomes(HLM) for metabolic stability
Type: ADME, Microsome
Details: read-out: CI

Row | CLint scaled | SMILES
27 | 249 mL/min/kg | COc1cccc(-n2c(=O)n(Cc3ccccc3C#N)c(=O)n(C[C@H](N)c3ccccc3)c2=O)c1F
28 | 158 mL/min/kg | COc1cccc(-n2c(=O)n(Cc3c(F)cccc3Br)c(=O)n(C[C@H](N)c3ccccc3)c2=O)c1F
29 | 146 mL/min/kg | COc1cccc(-n2c(=O)n(Cc3ccccc3OC(F)(F)F)c(=O)n(C[C@H](N)c3ccccc3)c2=O)c1F
